Values belong to the molecule of their own block, whether it stands above or below them. Active and inactive are the calls of the source. The rule behind the calls is not given here.
How the values were obtained:
[1] = target: T1, 5-hydroxytryptamine receptor 2A (Homo sapiens, UniProt P28223); assay: Displacement of [125I]DOI from human recombinant 5HT2A receptor expressed in HEK293 cells by scintillation counting; assay type: cell-based
How it was run: (§1)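 Crude plasma membranes from HEK293 cells stably expressing the human receptor (5–25 μg protein), in 20 mM HEPES pH 7.4 with 10 mM MgCl2. Incubated with 0.5 nM [125I]DOI and test compound (1 pM–10 μM) for 1 h at room temperature; nonspecific binding defined with 10 μM cold DOI. Filtered, washed with ice-cold Tris buffer and scintillation counted in triplicate.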

[2] = target: T2, 5-hydroxytryptamine receptor 2C (Homo sapiens, UniProt P28335); assay: Displacement of [125I]DOI from human recombinant 5HT2C receptor expressed in HEK293 cells by scintillation counting; assay type: cell-based; how it was run: as §1
T2 sequence (P28335 whole entry): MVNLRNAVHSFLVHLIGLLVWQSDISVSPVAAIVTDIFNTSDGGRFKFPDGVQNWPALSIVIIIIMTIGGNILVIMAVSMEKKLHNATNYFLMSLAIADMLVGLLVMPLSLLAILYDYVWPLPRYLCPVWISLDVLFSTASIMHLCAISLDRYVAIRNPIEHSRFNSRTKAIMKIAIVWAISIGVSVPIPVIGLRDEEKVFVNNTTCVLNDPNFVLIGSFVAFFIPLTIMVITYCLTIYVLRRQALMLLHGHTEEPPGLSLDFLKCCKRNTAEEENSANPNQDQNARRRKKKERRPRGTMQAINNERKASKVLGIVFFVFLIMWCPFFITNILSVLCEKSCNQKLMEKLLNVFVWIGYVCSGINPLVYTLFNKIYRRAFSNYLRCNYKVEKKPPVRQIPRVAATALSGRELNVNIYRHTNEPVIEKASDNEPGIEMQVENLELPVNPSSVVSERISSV

hERG (KCNH2) [3] = target: T3, hERG (KCNH2) (Homo sapiens, UniProt Q12809); assay: Inhibition of human ERG at 3 uM by patch clamp assay
[4] = Antiplatelet activity in human platelet rich plasma assessed as inhibition of ADP-induced aggregation preincubated for 1 min before 5-HT and ADP challenge measured after 3 mins by turbidimetry
Canis familiaris [5] = assay: Ex vivo inhibition of serotonin-mediated amplification of collagen-stimulated platelet aggregation in Beagle dog at 1 mg/kg, po for 10 days measured after 10 days; assay type: functional, organism-based; set-up: dose 1 mg/kg; details: Canis lupus familiaris
How it was run: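 Beagle dogs dosed orally with 1 mg/kg daily for 10 days. Serotonin-mediated amplification of collagen-stimulated aggregation then measured in whole blood ex vivo.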

[6] = Half life in monkey at 10 mg/kg, po by HPLC/MS/MS analysis; assay type: ADME, organism-based, Macaca mulatta; set-up: dose 10 mg/kg, route oral; details: rhesus monkey, in vivo
How it was run: (§2)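 Oral dose 10 mg/kg; %F calculated relative to a 2 mg/kg iv dose. Values are the mean of n = 3 animals.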

[7] = Half life in Sprague-Dawley rat at 10 mg/kg, po by HPLC/MS/MS analysis; assay type: ADME, organism-based; set-up: dose 10 mg/kg, route oral; details: in vivo
How it was run: (§3)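 Male rats fasted overnight before oral dosing; 10 mg/kg po and 2 mg/kg iv in 80% PEG400/20% phosphate buffered saline. Jugular vein blood was sampled at 0.25–21 h over 24 h, and heparin plasma was assayed by HPLC/MS/MS (MRM, positive electrospray, internal standard; LLOQ 1 ng/mL, ULOQ 2000 ng/mL). %F is taken relative to the 2 mg/kg iv dose. Mean of n = 3 animals.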

[8] = Total clearance in monkey at 2 mg/kg, iv after 24 hrs by HPLC/MS/MS analysis; assay type: ADME, organism-based, Macaca mulatta; set-up: dose 2 mg/kg, route intravenous; details: rhesus monkey, in vivo; how it was run: as §2
[9] = AUC (0 to last) in Sprague-Dawley rat at 10 mg/kg, po after 24 hrs by HPLC/MS/MS analysis; assay type: ADME, organism-based; set-up: time 0 - last, dose 10 mg/kg, route oral; details: plasma; how it was run: as §3
[10] = Volume of distribution at steady state in monkey at 2 mg/kg, iv after 24 hrs by HPLC/MS/MS analysis; assay type: ADME, organism-based, Macaca mulatta; set-up: dose 2 mg/kg, route intravenous; details: rhesus monkey, in vivo, read-out: Vdss; how it was run: as §2
[11] = Total clearance in Sprague-Dawley rat at 2 mg/kg, iv after 24 hrs by HPLC/MS/MS analysis; assay type: ADME, organism-based; set-up: dose 2 mg/kg, route intravenous; details: in vivo; how it was run: as §3
[12] = Ratio of drug level in brain to plasma in Sprague-Dawley rat at 30 mg/kg, po after 24 hrs; assay type: ADME, organism-based; set-up: dose 30 mg/kg, route oral; details: read-out: BPR
[13] = Volume of distribution at steady state in dog at 2 mg/kg, iv after 24 hrs by HPLC/MS/MS analysis; assay type: ADME, organism-based, Canis lupus familiaris; set-up: dose 2 mg/kg, route intravenous; details: in vivo, read-out: Vdss; how it was run: as §2
Canis familiaris [14] = assay: Antithrombotic activity in Beagle dog Folts model of recurrent coronary thrombosis model assessed as inhibition of thrombosis occurrence at 0.07 mg/kg, iv bolus dose followed by continuous fusion of 1.16 ug/kg/min, iv administered after onset of thrombosis; assay type: functional; details: Canis lupus familiaris
How it was run: (§4)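 Anesthetized dogs in the Folts model of recurrent coronary thrombosis. Given 0.07 mg/kg iv bolus followed by continuous iv infusion of 1.16 μg/kg/min, either before or after onset of recurrent thrombosis. Read-out is flow-time area, compared with saline controls.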

Canis familiaris [15] = assay: Antithrombotic activity in Beagle dog Folts model of recurrent coronary thrombosis model assessed as inhibition of thrombosis occurrence at 0.07 mg/kg, iv bolus dose followed by continuous fusion of 1.16 ug/kg/min, iv administered before onset of thrombosis; assay type: functional; details: Canis lupus familiaris; how it was run: as §4
[16] = Bioavailability in Sprague-Dawley rat at 2 mg/kg, iv after 24 hrs by HPLC/MS/MS analysis; assay type: ADME, organism-based; details: in vivo; how it was run: as §3
[17] = target: 5-hydroxytryptamine receptor 2B (Homo sapiens, UniProt P41595); assay: Displacement of [125I]DOI from human recombinant 5HT2B receptor expressed in HEK293 cells by scintillation counting; assay type: cell-based
[18] = Bioavailability in dog at 2 mg/kg, iv after 24 hrs by HPLC/MS/MS analysis; assay type: ADME, organism-based, Canis lupus familiaris; details: in vivo; how it was run: as §2
[19] = Half life in dog at 10 mg/kg, po by HPLC/MS/MS analysis; assay type: ADME, organism-based, Canis lupus familiaris; set-up: dose 10 mg/kg, route oral; details: in vivo; how it was run: as §2
[20] = Cmax in monkey at 10 mg/kg, po after 24 hrs by HPLC/MS/MS assay; assay type: ADME, organism-based, Macaca mulatta; set-up: dose 10 mg/kg, route oral; details: rhesus monkey, in vivo; how it was run: as §2
Canis familiaris [21] = assay: Ex vivo inhibition of serotonin-mediated amplification of collagen-stimulated platelet aggregation in Beagle dog at 10 mg/kg, po administered as single dose measured after 1 hr; assay type: functional, organism-based; set-up: dose 10 mg/kg; details: Canis lupus familiaris
How it was run: (§5)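 Beagle dogs given a single oral dose of 10 mg/kg. Serotonin-mediated amplification of collagen-stimulated aggregation measured in whole blood ex vivo at 1, 6, 12 and 24 h post-dose.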

[22] = Volume of distribution at steady state in Sprague-Dawley rat at 2 mg/kg, iv after 24 hrs by HPLC/MS/MS analysis; assay type: ADME, organism-based; set-up: dose 2 mg/kg, route intravenous; details: in vivo, read-out: Vdss; how it was run: as §3
[23] = Total clearance in dog at 2 mg/kg, iv after 24 hrs by HPLC/MS/MS analysis; assay type: ADME, organism-based, Canis lupus familiaris; set-up: dose 2 mg/kg, route intravenous; details: in vivo; how it was run: as §2
[24] = Antiplatelet activity in dog platelet rich plasma assessed as inhibition of ADP-induced aggregation treated 10 mins after ADP challenge measured after 3 mins by turbidimetry; assay type: functional; details: Canis lupus familiaris
[25] = Cmax in Sprague-Dawley rat at 10 mg/kg, po after 24 hrs by HPLC/MS/MS assay; assay type: ADME, organism-based; set-up: dose 10 mg/kg, route oral; details: in vivo; how it was run: as §3
Canis familiaris [26] = assay: Ex vivo inhibition of serotonin-mediated amplification of collagen-stimulated platelet aggregation in Beagle dog at 10 mg/kg, po administered as single dose measured after 12 hrs; assay type: functional; details: Canis lupus familiaris; how it was run: as §5
[27] = AUC (0 to last) in dog at 10 mg/kg, po after 24 hrs by HPLC/MS/MS analysis; assay type: ADME, organism-based, Canis lupus familiaris; set-up: time 0 - last, dose 10 mg/kg, route oral; details: plasma; how it was run: as §2
[28] = Bioavailability in monkey at 2 mg/kg, iv after 24 hrs by HPLC/MS/MS analysis; assay type: ADME, organism-based, Macaca mulatta; details: rhesus monkey, in vivo; how it was run: as §2
[29] = target: Voltage-gated inwardly rectifying potassium channel KCNH2 (Homo sapiens, UniProt Q12809); assay: Inhibition of human ERG by patch clamp assay
Canis familiaris [30] = assay: Ex vivo inhibition of serotonin-mediated amplification of collagen-stimulated platelet aggregation in Beagle dog at 10 mg/kg, po administered as single dose measured after 24 hrs; assay type: functional; details: Canis lupus familiaris; how it was run: as §5
[31] = Cmax in dog at 10 mg/kg, po after 24 hrs by HPLC/MS/MS assay; assay type: ADME, organism-based, Canis lupus familiaris; set-up: dose 10 mg/kg, route oral; details: in vivo; how it was run: as §2
[32] = AUC (0 to last) in monkey at 10 mg/kg, po after 24 hrs by HPLC/MS/MS analysis; assay type: ADME, organism-based, Macaca mulatta; set-up: time 0 - last, dose 10 mg/kg, route oral; details: rhesus monkey, plasma; how it was run: as §2
Canis familiaris [33] = assay: Ex vivo inhibition of serotonin-mediated amplification of collagen-stimulated platelet aggregation in Beagle dog at 10 mg/kg, po administered as single dose measured after 6 hrs; assay type: functional; details: Canis lupus familiaris; how it was run: as §5
[34] = target: T1, 5-hydroxytryptamine receptor 2A; assay: Inverse agonist activity at human 5HT2A receptor expressed in HEK293 cells assessed as inhibition of inositol phosphate accumulation; assay type: functional, cell-based
hERG (KCNH2) [35] = target: T3, hERG (KCNH2); assay: Inhibition of human ERG at 1 uM by patch clamp assay

T3 sequence (Q12809 whole entry): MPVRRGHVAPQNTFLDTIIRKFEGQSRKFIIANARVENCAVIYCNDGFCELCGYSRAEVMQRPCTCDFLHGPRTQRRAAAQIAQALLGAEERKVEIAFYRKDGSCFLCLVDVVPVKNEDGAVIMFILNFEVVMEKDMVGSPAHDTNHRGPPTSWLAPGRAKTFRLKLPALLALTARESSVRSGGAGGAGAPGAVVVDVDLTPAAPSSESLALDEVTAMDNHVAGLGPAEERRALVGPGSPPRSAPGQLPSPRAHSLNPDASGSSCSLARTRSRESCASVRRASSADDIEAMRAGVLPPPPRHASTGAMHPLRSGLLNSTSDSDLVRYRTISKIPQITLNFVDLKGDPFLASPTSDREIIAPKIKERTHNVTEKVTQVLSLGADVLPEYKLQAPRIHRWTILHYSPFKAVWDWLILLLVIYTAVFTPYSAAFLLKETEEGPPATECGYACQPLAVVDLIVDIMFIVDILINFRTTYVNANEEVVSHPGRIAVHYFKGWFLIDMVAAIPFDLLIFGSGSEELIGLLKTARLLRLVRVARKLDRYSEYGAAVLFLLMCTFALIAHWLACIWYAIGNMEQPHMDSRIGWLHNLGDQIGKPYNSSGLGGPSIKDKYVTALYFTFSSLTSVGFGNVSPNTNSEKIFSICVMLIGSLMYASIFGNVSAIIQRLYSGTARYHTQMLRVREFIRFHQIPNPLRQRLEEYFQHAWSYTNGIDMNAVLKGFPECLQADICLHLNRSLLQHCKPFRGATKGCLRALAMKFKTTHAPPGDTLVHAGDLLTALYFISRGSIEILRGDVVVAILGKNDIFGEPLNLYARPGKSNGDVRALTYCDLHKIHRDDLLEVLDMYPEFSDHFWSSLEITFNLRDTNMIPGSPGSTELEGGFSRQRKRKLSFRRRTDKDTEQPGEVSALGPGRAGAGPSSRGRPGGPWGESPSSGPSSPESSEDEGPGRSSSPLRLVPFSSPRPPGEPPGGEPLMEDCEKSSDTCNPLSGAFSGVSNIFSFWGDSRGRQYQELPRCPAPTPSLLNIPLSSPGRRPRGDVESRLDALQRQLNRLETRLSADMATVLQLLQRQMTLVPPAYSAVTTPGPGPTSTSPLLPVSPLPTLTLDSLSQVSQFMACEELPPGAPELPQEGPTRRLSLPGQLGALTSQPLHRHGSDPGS
T1 sequence (P28223 whole entry): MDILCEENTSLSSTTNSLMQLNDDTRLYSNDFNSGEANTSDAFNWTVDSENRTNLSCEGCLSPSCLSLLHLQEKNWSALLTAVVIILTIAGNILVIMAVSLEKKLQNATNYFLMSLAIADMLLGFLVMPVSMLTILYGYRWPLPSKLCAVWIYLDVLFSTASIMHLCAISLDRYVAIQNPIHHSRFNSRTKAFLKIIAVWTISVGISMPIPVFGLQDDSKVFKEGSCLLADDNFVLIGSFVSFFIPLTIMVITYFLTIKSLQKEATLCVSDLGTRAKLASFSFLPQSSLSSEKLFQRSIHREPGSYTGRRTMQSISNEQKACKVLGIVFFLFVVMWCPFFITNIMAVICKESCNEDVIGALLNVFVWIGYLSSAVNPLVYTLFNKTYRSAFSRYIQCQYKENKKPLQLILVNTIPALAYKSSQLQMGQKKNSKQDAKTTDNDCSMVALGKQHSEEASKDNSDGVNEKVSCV
Chain of Voltage-gated inwardly rectifying potassium channel KCNH2 (Q12809 whole entry): as the sequence (Q12809 whole entry) above
Chain of 5-hydroxytryptamine receptor 2B (P41595 whole entry): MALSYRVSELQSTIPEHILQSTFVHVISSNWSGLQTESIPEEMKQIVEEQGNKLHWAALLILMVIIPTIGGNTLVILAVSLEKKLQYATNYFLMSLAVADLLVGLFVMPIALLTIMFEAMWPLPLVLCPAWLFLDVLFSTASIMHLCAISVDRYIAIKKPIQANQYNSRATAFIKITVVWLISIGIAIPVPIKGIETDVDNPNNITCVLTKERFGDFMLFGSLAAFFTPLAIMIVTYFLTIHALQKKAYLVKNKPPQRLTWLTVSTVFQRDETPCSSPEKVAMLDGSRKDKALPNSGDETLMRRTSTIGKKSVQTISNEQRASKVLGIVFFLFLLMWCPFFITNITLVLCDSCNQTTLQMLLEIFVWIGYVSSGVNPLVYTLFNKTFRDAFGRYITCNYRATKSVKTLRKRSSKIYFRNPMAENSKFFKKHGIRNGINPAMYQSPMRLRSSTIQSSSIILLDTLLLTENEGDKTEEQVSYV

Compound: Cn1ncc(Cl)c1-c1cc(NC(=O)c2cccc(F)c2)ccc1OCCN1CCOCC1
- Ki [1]: 0.6 nM
- Ki [2]: 3.38 µM
- inhibition at 3 µM (hERG (KCNH2) [3]): 46%
- IC50 [4]: 22 nM

Compound: COc1cccc(C(=O)Nc2ccc(OCCNCCO)c(-c3ccnn3C)c2)c1
- Ki [1]: 1.8 nM
- Ki [2]: 5.87 µM
- inhibition at 3 µM (hERG (KCNH2) [3]): 36%
- IC50 [4]: 5.8 nM

Compound: Cn1nccc1-c1cc(NC(=O)c2ccc(C(F)(F)F)cc2)ccc1OCCN1CCCC1
- inhibition at 1 µM (hERG (KCNH2) [35]): 66%
- half-life [7]: 168 min
- AUC(0-t) at 24 h [9]: 3830 ng·h/mL
- clearance [11]: 18.3 mL/min/kg
- bioavailability [16]: 43%
- Ki [1]: 1.9 nM
- Ki [2]: 0.225 µM
- Vd [22]: 5.4 L/kg
- Cmax [25]: 453 ng/mL
- IC50 [4]: 2 nM

Compound: Cn1nccc1-c1cc(NC(=O)c2ccc(F)cc2)ccc1OCCN1CCOCC1
- Ki [1]: 18 nM
- Ki [2]: > 10 µM
- IC50 [4]: 100 nM

Second part, led by results:

- half-life [6]: 126 min
- half-life [7]: 60 min
- clearance [8]: 15 mL/min/kg
- AUC(0-t) at 24 h [9]: 43 ng·h/mL
- Vd [10]: 0.6 L/kg
- clearance [11]: 367 mL/min/kg
- Kp at 24 h [12]: 0.05
- Vd [13]: 1.3 L/kg
- bioavailability [16]: 10%
- Ki [1]: 4.9 nM
- Ki [17]: > 10 µM
- bioavailability [18]: 45%
- half-life [19]: 54 min
- Cmax [20]: 1460 ng/mL
- Ki [2]: > 10 µM
- Vd [22]: 29 L/kg
- clearance [23]: 20 mL/min/kg
- IC50 [24]: 23.1 nM
- Cmax [25]: 58 ng/mL
- AUC(0-t) at 24 h [27]: 3540 ng·h/mL
- bioavailability [28]: 16%
- Cmax [31]: 2280 ng/mL
- AUC(0-t) at 24 h [32]: 1920 ng·h/mL
- IC50 [34]: 5.2 nM
- IC50 [4]: 8.7 nM
Compound: COc1cccc(C(=O)Nc2ccc(OCCN3CCOCC3)c(-c3ccnn3C)c2)c1 [TEMANOGREL]
- inhibition (Canis familiaris [5]): Active
- inhibition in vivo at 0.07 mg/kg (Canis familiaris [14]): 58%
- inhibition in vivo at 0.07 mg/kg (Canis familiaris [15]): 58%
- inhibition (Canis familiaris [21]): Active
- inhibition in vivo at 10 mg/kg (Canis familiaris [26]): 57%
- inhibition at 3 µM (hERG (KCNH2) [3]): 32%
- IC50 [29]: 11 µM
- inhibition in vivo at 10 mg/kg (Canis familiaris [30]): 58%
- inhibition in vivo at 10 mg/kg (Canis familiaris [33]): 86%

- Ki [1]: 0.6 nM
- Ki [2]: 1.14 µM
- IC50 [34]: 23 nM
- IC50 [4]: 3.2 nM
Compound: Cn1nccc1-c1cc(NC(=O)c2cccc(C(F)(F)F)c2)ccc1OCCN1CCCC1
- inhibition at 1 µM (hERG (KCNH2) [35]): 80%
